Reference: ChEMBL document CHEMBL4024778, “From Experiments to a Fast Easy-to-Use Computational Methodology to Predict Human Aldehyde Oxidase Selectivity and Metabolic Reactions” (J Med Chem, 2018)
Values belong to the molecule of their own block, whether it stands above or below them.

Experiments:
Liver [1] = test: Drug metabolism in human liver microsomes assessed as formation of 2-(pyrrolidin-1-yl)aniline after 60 mins; assay type: ADME, microsome; conditions: 1 h
Liver [2] = test: Drug level in human liver microsomes treated with N1-(Naphthalen-2-yl)-N2-(pyrimidin-2-yl)ethane-1,2-diamine after 60 mins by LC-MS/MS analysis; assay type: ADME, microsome; conditions: 1 h
Cytochrome P450 3A4 [3] = target: T1, Cytochrome P450 3A4 (Homo sapiens, UniProt P08684); test: Drug level treated with N1-(Naphthalen-2-yl)-N2-(pyrimidin-2-yl)ethane-1,2-diamine assessed as CYP3A4 (unknown origin)-mediated metabolite formation after 60 mins; assay type: ADME; conditions: 1 h
T1 sequence (P08684 whole entry): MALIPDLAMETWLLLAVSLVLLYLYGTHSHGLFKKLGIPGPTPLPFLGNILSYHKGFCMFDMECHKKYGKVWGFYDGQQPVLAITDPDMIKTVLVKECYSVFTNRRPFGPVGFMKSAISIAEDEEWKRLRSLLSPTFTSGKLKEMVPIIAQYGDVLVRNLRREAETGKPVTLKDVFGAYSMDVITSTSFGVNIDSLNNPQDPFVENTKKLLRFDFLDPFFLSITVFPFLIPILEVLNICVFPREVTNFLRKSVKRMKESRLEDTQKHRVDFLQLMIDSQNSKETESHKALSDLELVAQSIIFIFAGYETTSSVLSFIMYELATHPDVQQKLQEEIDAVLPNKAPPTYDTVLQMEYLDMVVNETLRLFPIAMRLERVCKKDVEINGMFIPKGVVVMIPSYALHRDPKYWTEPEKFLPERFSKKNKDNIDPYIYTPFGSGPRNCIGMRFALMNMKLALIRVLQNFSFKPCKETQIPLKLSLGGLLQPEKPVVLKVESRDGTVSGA

Liver [4] = test: Drug level in human liver cytosol treated with N-(2-(Pyrrolidin-1-yl)phenyl)-1H-indole-2-carboxamide at 10 uM after 60 mins by LC-MS/MS analysis; assay type: ADME, tissue-based
Summary of the method: (§1)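 Pooled human liver cytosol incubated with 10 μM substrate at pH 7.4 and 37 °C with 1 mM MgCl2·6H2O. Reactions stopped at 0 and 60 min with ice-cold acetonitrile containing 0.6 μM labetalol as internal standard, alongside a compound-free blank. Protein removed by centrifugation. Supernatant analysed by LC-MS/MS on a QTOF with electrospray ionization, using one of three reversed-phase gradient methods.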

Liver [5] = test: Drug level in human liver microsomes treated with N-((1H-Indol-2-yl)methyl)-2-(pyrrolidin-1-yl)aniline after 60 mins; assay type: ADME, microsome
Liver [6] = test: Drug metabolism in human liver cytosol assessed as formation of 3-(2-(pyrimidin-2-ylamino)ethylamino)quinoxalin-2(1H)-one at 10 uM after 60 mins by LC-MS/MS analysis; assay type: ADME, tissue-based; summary of the method: as §1
Liver [7] = test: Drug metabolism in human liver microsomes after 60 mins; assay type: ADME, microsome; conditions: 1 h
Liver [8] = test: Drug metabolism in human liver cytosol assessed as formation of 2-(pyrrolidin-1-yl)aniline at 10 uM after 60 mins by LC-MS/MS analysis; assay type: ADME, tissue-based; conditions: 1 h; summary of the method: as §1
Liver [9] = test: Drug level in human liver cytosol treated with N1-(pyrimidin-2-yl)-N2-(quinoxalin-2-yl)ethane-1,2-diamine at 10 uM after 60 mins by LC-MS/MS analysis; assay type: ADME, tissue-based; conditions: 1 h; summary of the method: as §1
Cytochrome P450 3A4 [10] = target: T1, Cytochrome P450 3A4; test: Drug metabolism assessed as CYP3A4 (unknown origin)-mediated formation of 2-(pyrimidin-2-ylamino)ethanol after 60 mins; assay type: ADME; conditions: 1 h
Liver [11] = test: Drug metabolism in human liver microsomes assessed as formation of 2-(pyrimidin-2-ylamino)ethanol after 60 mins; assay type: ADME, microsome; conditions: 1 h

- Drug metabolism (Liver [1]): Metabolite_Detected
SMILES: c1ccc(N2CCCC2)c(NCc2cc3ccccc3[nH]2)c1

- Drug metabolism (Liver [2]): Metabolite_Detected
- Drug metabolism (Cytochrome P450 3A4 [3]): Metabolite_Detected
SMILES: OCCNc1ncccn1

- Drug metabolism (Liver [4]): Metabolite_Detected
- Drug metabolism (Liver [5]): Metabolite_Detected
SMILES: Nc1ccccc1N1CCCC1

- Drug metabolism (Liver [6]): Metabolite_Detected
- Drug metabolism (Liver [7]): Metabolite_Notdetected
SMILES: c1cnc(NCCNc2cnc3ccccc3n2)nc1

- Drug metabolism (Liver [8]): Metabolite_Detected
- Drug metabolism (Liver [7]): Metabolite_Notdetected
SMILES: O=C(Nc1ccccc1N1CCCC1)c1cc2ccccc2[nH]1

- Drug metabolism (Liver [9]): Metabolite_Detected
SMILES: O=c1[nH]c2ccccc2nc1NCCNc1ncccn1

- Drug metabolism (Cytochrome P450 3A4 [10]): Metabolite_Detected
- Drug metabolism (Liver [11]): Metabolite_Detected
SMILES: c1cnc(NCCNc2ccc3ccccc3c2)nc1
